Sampled rows, rich in hits. Any-hit rate of the full collection: about 2.1%.
aSyn 5UTR inh: 5' untranslated region of α-synuclein, MLPCN primary screen; inhibition, % (tested at 7.5 µM); alpha-synuclein 5'UTR reporter, inhibitor activity; 0.82% of 300,000 active; in the data active means inhibition above about 60%; inconclusive means no clear call, values can overlap the other calls;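 further: H4 neuroglioblastoma cells stably carrying SNCA 5'UTR luciferase fusion; 0% = DMSO wells and 100% = positive control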
EBV LMP1 NFkB: Epstein-Barr LMP1 NF-kappaB reporter inhibition; inhibition, % at 12.5 µM; LMP1-induced NF-kappaB luciferase reporter cells, luminescence; 0.69% of 350,000 active; in the data active means inhibition above about 41%; inconclusive means no clear call, values can overlap the other calls;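 further: 0% = neutral control wells and 100% = reference inhibitor control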
EWS-Fli inh: blocks EWS/Fli oncoprotein-driven transcription. A673 NR0B1-luciferase reporter, viability-normalised. inhibition, % at 12.6 µM. 0.67% of 350,000 active. AID 651661;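 active means mean inhibition of at least 50% after viability correction, with every replicate also passing that limit; inconclusive means mean reaches 50% but only one of two replicates passes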;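 further: firefly luciferase signal divided by Alamar Blue viability fluorescence both relative to DMSO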
Shn3 inh set2: inhibitors of Schnurri-3 3'UTR reporter in osteoblasts | Clone20 osteoblast Shn3 3'UTR firefly luciferase, 24 h | inhibition, % at 12.5 µM | 0.52% of 360,000 active | AID 588674;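 active means mean inhibition of at least 75% with every replicate also reaching 75%; inconclusive means mean inhibition at least 75% but some replicate below; inactive means mean inhibition below 75%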;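 further: 0% = median of neutral control wells and 100% = pilot-screen positive control compound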
FN deposit inh: fibronectin deposition inhibition; AH1F fibroblasts, Alexa488-fibronectin deposition fluorescence, overnight; inhibition, % at 12.6 µM; 0.086% of 350,000 active; AID 743247;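 active means mean inhibition across replicates of 30% or more, regardless of how many single replicates reach that level; inconclusive means mean under 30% yet at least half of replicates reach 30%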;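 further: positive control wells lacked labelled fibronectin entirely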
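Assay system: AH1F fibroblast monolayer, labelled fibronectin deposition. Amount: 10000 cells per well. Also added: labelled fibronectin 24 nM. Compound: single-point pinned compound. Incubation: cell attachment 1 h, compound and FN exposure overnight. Detection: fluorescence after three HBSS washes, excitation 485 nm, emission 525 nm. Read-out: inhibition of fibronectin deposition signal.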
PAX8 reporter: inhibitors of PAX8 transcriptional activity in RMG-I cells. RMG-I TPO-luciferase reporter, SteadyGlo, 24 h. inhibition, % at 12.6 µM. 1.2% of 360,000 active. AID 652154;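 active means mean replicate inhibition at least 60% with every replicate also reaching 60%; inconclusive means only one of the two criteria is met; inactive means mean below 60% and not all replicates reaching 60%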;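 further: luciferase light reporting Pax8 driven TPO promoter activity; plate controls were median of neutral control wells for no effect and mitoxantrone controls for full effect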
An asterisk follows results filed as active; ? = inconclusive; . = no result given.

SMILES | aSyn 5UTR inh | EBV LMP1 NFkB | EWS-Fli inh | Shn3 inh set2 | FN deposit inh | PAX8 reporter
C(=N\Nc1nc2ccccc2[nH]1)/c1cccc2nccnc12 | 67* | 47* | -13 | 57 | 11 | 10
C[C@@H]1CCCCO[C@@H](CN(C)Cc2ccccc2)[C@@H](C)CN([C@@H](C)CO)C(=O)c2cc(NS(=O)(=O)c3ccccc3)ccc2O1 | . | . | 8 | . | . | 3
O=C(C[C@H]1CC[C@H]2[C@@H](COC[C@H](O)CN2S(=O)(=O)c2cccc(Cl)c2)O1)Nc1ccc(-c2ccccc2)cc1 | . | . | -8 | . | -4 | 57
COc1cccc(C#Cc2ccc([C@@H]3[C@@H](C#N)N(C(=O)C4CCC4)[C@@H]3CO)cc2)c1 | . | . | -11 | . | -5 | 9
CO[C@@H]1CN(C)C(=O)c2cc(NC(C)=O)ccc2OC[C@H](C)NC[C@H]1C | . | . | 7 | . | . | -11
COCCNC(=O)C(=O)NCC1OCCN1C(=O)c1ccc(Cl)cc1 (stereo unspecified) | 20 | 80* | -10 | -5 | 6 | -2
C[C@H]1CCCCO[C@H](CN(C)C(=O)NC2CCCCC2)[C@@H](C)CN([C@@H](C)CO)C(=O)c2cc(NS(=O)(=O)c3cccs3)ccc2O1 | . | . | 7 | . | . | 10
CCn1c(=N)c(C(=O)NC)cc2c(=O)n3cccc(C)c3nc21 | . | -3 | . | 5 | 3 | .
C[C@@H]1CCCCO[C@H](CN(C)Cc2ccc(Cl)c(Cl)c2)[C@H](C)CN([C@@H](C)CO)C(=O)c2cc(NC(=O)Nc3ccc(F)cc3)ccc2O1 | . | -7 | 4 | 41 | . | 75*
COc1ccc(-c2[nH]ncc2-c2ccc3c(c2)OCCO3)c(O)c1 | 36 | 64* | . | 11 | . | .
Clc1ccc(CSc2nc3ccncc3[nH]2)cc1 | 12 | 22 | 25 | -47 | 2 | -19
Cc1cccc(C(=O)OCC(=O)NCc2cccs2)c1 | -3 | -23 | 6 | -3 | 9 | 0
CC(C)C[C@H](NC(=O)c1nc[nH]c1C(=O)N[C@@H](CCCCNC(=O)OC(C)(C)C)C(=O)OC(C)(C)C)C(=O)OCc1ccccc1 | 49 | 2 | 17 | 42 | 11 | 82*
CC(C)c1ccc(NC(=O)C[C@H]2CC[C@H]3[C@@H](COc4ccc(NC(=O)Nc5ccc(F)c(F)c5)cc4C(=O)N3C)O2)cc1 | . | . | -1 | . | . | 75*
CCc1ccc(S(=O)(=O)/N=C2\C=C(Nc3ccc(O)cc3)C(=O)c3ccccc32)cc1 | 101* | 90* | . | 95* | . | .
Cc1ccc(C)c(S(=O)(=O)N2CCCCC2CCNC(=O)C(=O)NCc2ccncc2)c1 (stereo unspecified) | 34 | 0 | 16 | 18 | -3 | 69*
Cc1cccc(N=C2NN=C(c3c(C)[nH]c4ccccc34)CS2)c1 | -90 | -52 | 15 | 44 | 7 | 74*
NS(=O)(=O)c1ccc(Oc2ccc(S(N)(=O)=O)cc2)cc1 | 8 | 6 | -1 | -16 | 3 | 0
Cc1cc2nc(-c3ccc[nH]c3=O)[nH]c2cc1C | 77* | -5 | 62* | 19 | -3 | 57
CCc1cc2c(N3CCN(c4ccccc4)CC3)ncnc2s1 | 12 | 44* | . | 83 | . | .
O=C(Nc1ccc([N+](=O)[O-])cn1)c1cc(-c2cccc(Br)c2)nc2ccccc12 | -38 | 1 | 3 | -28 | -1 | 115*
COc1ccc(CCNc2nnc(Sc3nnnn3-c3ccccc3)s2)cc1OC | 120* | 5 | . | 12 | -10 | 94*
Nc1ccc(S(=O)(=O)NNC(=O)C(=O)NNc2ccccc2)cc1 | 16 | -19 | -9 | -13 | 5 | 1
COc1ccccc1-n1c(-c2ccccc2)c[nH]c1=S | -24 | -14 | 0 | 1 | 4 | 0
C[C@@H]1CCCCO[C@H](CN(C)C(=O)Cc2ccccc2)[C@H](C)CN([C@@H](C)CO)C(=O)c2cc(NS(C)(=O)=O)ccc2O1 | . | . | 3 | . | 8 | 4
SMILES | aSyn 5UTR inh | EBV LMP1 NFkB | EWS-Fli inh | Shn3 inh set2 | FN deposit inh | PAX8 reporter
CCOC(=O)c1ccc2nc(NC(C)=O)sc2c1 | -126 | -15 | -94 | -64 | -3 | -137
COCCn1c(C)cc(C2=NNC(=NC3CC3)SC2)c1C | 112* | 84* | 90* | 91* | 4 | 102*
COc1ccccc1N=C1SC(C(=O)Nc2cccc(Cl)c2Cl)C(N)=C1C(N)=O (stereo unspecified) | 8 | 3 | 55* | -10 | -3 | -6
CO[C@H]1CN(C)C(=O)c2cc(NC(=O)c3ccccc3F)ccc2OC[C@@H](C)N(CC2CCOCC2)C[C@H]1C | . | . | 0 | . | -3 | .
C[C@@H]1CN([C@H](C)CO)C(=O)c2cc(NC(=O)Nc3cccc4ccccc34)ccc2O[C@@H](C)CCCCO[C@H]1CN(C)Cc1ccccc1 | . | . | 74* | . | 5 | 22
O=C(C[C@H]1C[C@H]2c3cc(NC(=O)Cc4ccncc4)ccc3O[C@H]2[C@H](CO)O1)NCc1cccc(F)c1 | . | . | 36 | . | -15 | 19
CCc1nn2cc(-c3ccccc3)nc2s1 | 80* | 66* | . | 36 | -11 | 13
Nc1ccccc1C#Cc1ccc([N+](=O)[O-])cc1 | -262 | -58 | -25 | -79 | -1 | -120
CC(C)CC#Cc1ccc2c(c1)O[C@H](CN(C)S(=O)(=O)c1ccc(F)cc1)[C@H](C)CN([C@@H](C)CO)S2(=O)=O | . | . | 29 | . | 0 | 98*
O=C(/C=C/c1ccccn1)c1cc(Cl)cc(Cl)c1O | -28 | 7 | 1 | -1 | 0 | 63*
Cc1ccc(S(=O)(=O)NC(=O)NCCc2ccccc2)cc1 | -8 | 4 | 5 | 15 | 3 | 18
O=C(Nc1ccccc1N1CCN(C(=O)c2ccc(Cl)cc2)CC1)c1ccc([N+](=O)[O-])o1 | -30 | -8 | . | -45 | . | .
CC(=O)NC(c1ccc(N(C)C)cc1)c1cc(Cl)c2cccnc2c1O (stereo unspecified) | . | 11 | 24 | 68 | 5 | 85*
C[C@H](CO)N1C[C@H](C)[C@@H](CN(C)C(=O)Cc2ccccc2)OCCCC[C@H](C)Oc2ccc(NC(=O)CCC(F)(F)F)cc2C1=O | . | . | 0 | . | -10 | -7
Nc1c(C(=O)Nc2ccc(S(=O)(=O)N3CCCC3)cc2)sc2nc3ccc(OC(F)(F)F)cc3cc12 | 109* | -238 | . | 61 | -6 | 42
C[C@@H]1CN([C@H](C)CO)C(=O)c2cc(C#CCN(C)C)cnc2O[C@@H]1CN(C)Cc1cccc(C(=O)O)c1 | . | . | -3 | . | . | .

Screening data from PubChem BioAssay.
